Compound activity as filed in PubChem.
Sampled rows, rich in hits. Any-hit rate of the full collection: about 1.2%.
G6PDH counter = L. mesenteroides G6PDH inhibitors, counter-screen for G6PDH-coupled screening assays, biochemical, Leuconostoc mesenteroides enzyme. glucose-6-phosphate dehydrogenase [Leuconostoc mesenteroides]. Purified L. mesenteroides G6PDH, diaphorase/resazurin coupled fluorescence, 45 min. inhibition, % at 5 µM. 200,000 tested, 0.12% active. AID 1020, 2008; in the data active = inhibition above about 50%
Tb hexokinase = Trypanosoma brucei hexokinase 1 inhibitors, primary screen, biochemical, G6PDH-coupled NADH absorbance, MLSCN library | recombinant TbHK1, G6PDH-coupled NADH A340 | hexokinase 1 [Trypanosoma brucei] | inhibition, % at 10 µM | 220,000 tested, 0.11% active;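 active = inhibition of 50% or more in the single-dose primary screen; inactive = inhibition below 50%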
PfG6PD inh = PfG6PD enzyme inhibitors, primary screen, biochemical, fluorescence intensity, uHTS; glucose-6-phosphate dehydrogenase-6-phosphogluconolactonase (Plasmodium falciparum 3D7); PfGluPho enzyme, NADPH resazurin-diaphorase fluorescence; inhibition, % at 20 µM; 350,000 tested, 0.78% active; AID 504690, 2011;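 active = inhibition reaching at least a set limit at 20 µM in the primary screen, cut at about 59% in these data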;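 also: 0% = DMSO wells with substrate and 100% = DMSO wells lacking glucose-6-phosphate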
Diaphorase inh = diaphorase inhibitors and chemical oxidizers, primary screen, counter-screen for diaphorase-coupled primary assays, biochemical, uHTS, resorufin fluorescence; diaphorase resazurin-to-resorufin fluorescence, NADH, 16 min; bacterial (C. kluyveri) enzyme, not human; inhibition, % at 20 µM; 190,000 tested, 0.69% active; AID 1217, 2008;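 active = primary screen inhibition at 20 µM above a set limit, cut at about 50% in these data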;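 also: plate controls were DMSO with full reaction for no effect and wells lacking NADH for full effect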
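Test system: Clostridium kluyveri diaphorase enzyme / Quantity: diaphorase at 0.14 U/mL in enzyme working solution / Incubation: 16-min room-temperature incubation before reading / Benchmarks: NADH-free wells as positive control, DMSO-only neutral wells / Signal: resorufin fluorescence 544/590 nm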
HKDC1 inh = HKDC1 hexokinase inhibitors, primary screen, biochemical, fluorescence, uHTS. recombinant HKDC1, G6PDH/diaphorase resazurin coupled fluorescence. inhibition, % at 20 µM. 340,000 tested, 0.16% active. AID 493160, 2011;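 active = inhibition above about 35% when tested at 20 µM, limit read from the data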;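 also: plate controls were DMSO wells with enzyme for no effect and DMSO wells lacking enzyme for full effect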
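Assay system: in-house recombinant HK5 (HKDC1) enzyme. Input: HKDC1 at 5 µg/mL. Medium: Tris pH 8.0 buffer with MgCl2, Tween-20, BSA, BME. Dosing: single 20 µM dose. Schedule: 90 min reaction incubation at room temperature, dark. Signal: resazurin-to-resorufin fluorescence via G6PDH and diaphorase coupling, 525/613 nm. Controls: DMSO-enzyme wells negative, buffer-substituted wells positive.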
PfGluPho conf = PfG6PD inhibitors, hit retest, confirmation, biochemical, fluorescence intensity, single concentration. shares compounds with PfG6PD inh. inhibition, % at 20 µM. recombinant PfGluPho, NADPH-diaphorase-resazurin fluorescence. 2,400 tested, 34% active;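 active = inhibition of at least 50% at 20 µM in any single replicate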;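 also: 0% = DMSO with substrate and 100% = DMSO lacking glucose-6-phosphate substrate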
Diaphorase 10uM = diaphorase inhibitors and chemical oxidizers, confirmation, counter-screen for P. falciparum G6PD inhibitor project, biochemical, fluorescence intensity, 10 µM NADPH. shares compounds with PfG6PD inh. diaphorase-coupled resazurin reduction, NADPH 10 uM. 820 tested, 39% active. inhibition, % at 20 µM;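 active = average inhibition reaching 50% or more with the compound at 20 µM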;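 also: resorufin red fluorescence formed as diaphorase reduces resazurin using NADPH; 0% = DMSO with enzyme and 100% = DMSO without enzyme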
Diaphorase 30uM = diaphorase inhibitors and chemical oxidizers, confirmation, counter-screen for P. falciparum G6PD inhibitor project, biochemical, fluorescence intensity, 30 µM NADPH; Diaphorase/resazurin coupled assay, resorufin fluorescence; shares compounds with PfG6PD inh; inhibition, % at 20 µM; AID 504863, 2011; 820 tested, 29% active;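 active = inhibition averaging 50% or more, tested at 20 µM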;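 also: 0% = DMSO with enzyme and 100% = DMSO wells lacking diaphorase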
The depositor's hits bear a star.

What do the screens show for `Cc1cc(OCC(=O)Nc2cnn(CCCC(=O)O)c2)ccc1Cl`?
PfG6PD inh: -19; HKDC1 inh: -2

How did CN1CCN(C(=S)c2ccc(Br)cc2)CC1 do in these assays?
G6PDH counter: 0; Tb hexokinase: 0; PfG6PD inh: 59*; Diaphorase inh: -1; HKDC1 inh: 14; PfGluPho conf: 61*; Diaphorase 10uM: -12; Diaphorase 30uM: -3

How did COc1cc(CNn2c(C)n[nH]c2=S)cc(Br)c1OCc1ccc(F)cc1 do in these assays?
G6PDH counter: -7; Tb hexokinase: 4; PfG6PD inh: 70*; Diaphorase inh: 18; HKDC1 inh: 17; PfGluPho conf: 33

What do the screens show for `CCOCCCNC(=O)/C(C#N)=C/c1ccc([N+](=O)[O-])o1`?
G6PDH counter: 14; Tb hexokinase: -25; PfG6PD inh: 84*; Diaphorase inh: 10; HKDC1 inh: 15; PfGluPho conf: 74*; Diaphorase 10uM: 63*; Diaphorase 30uM: 71*

What do the screens show for `O=C(c1ccccc1)c1cccc[n+]1[O-]`?
PfG6PD inh: -2; HKDC1 inh: 2

Results for COc1cccc(N2[C@@H](CC(=O)O)c3ccccc3S2(=O)=O)c1 ?
PfG6PD inh: -4; HKDC1 inh: -1

Results for c1ccc(-c2ccc(C3=Nn4c(Cn5nnc6ccccc65)nnc4SC3)cc2)cc1 ?
G6PDH counter: -4; Tb hexokinase: 3; PfG6PD inh: 72*; Diaphorase inh: 13; HKDC1 inh: -8; PfGluPho conf: 13

How did O=C(COC(=O)c1cnc(Cl)c(Cl)c1)NC1CCCC1 do in these assays?
PfG6PD inh: -8

What do the screens show for `Cc1cc(OCCSc2nnc(-c3cccs3)n2C)ccc1Cl`?
G6PDH counter: 10; Tb hexokinase: -2; PfG6PD inh: 70*; Diaphorase inh: -13; HKDC1 inh: 5; PfGluPho conf: 22

What do the screens show for `COc1cccc(C(=O)Nc2nnc(Cc3ccc(OC)c(OC)c3)s2)c1`?
Tb hexokinase: -12; PfG6PD inh: 13; HKDC1 inh: -6

How did Cc1ccc(/C=C/C(=O)NCc2cccs2)cc1 do in these assays?
G6PDH counter: 9; Tb hexokinase: 19; PfG6PD inh: 32; Diaphorase inh: -7; HKDC1 inh: 0

Results for Cc1ccc(NS(=O)(=O)c2ccccc2)c2c1CC(C)(C)O2 ?
G6PDH counter: 14; Tb hexokinase: 7; PfG6PD inh: 92*; Diaphorase inh: 12; HKDC1 inh: 2; PfGluPho conf: 65*; Diaphorase 10uM: 54*; Diaphorase 30uM: 50*

What do the screens show for `CCOC(=O)C1(Cc2ccccc2Cl)CCN(Cc2csc(C(C)=O)c2)CC1`?
G6PDH counter: 13; Tb hexokinase: 2; PfG6PD inh: 63*; Diaphorase inh: 20; HKDC1 inh: -9; PfGluPho conf: 25

How did CN(C)S(=O)(=O)c1cccc(NC(=S)Nc2cccc3cnccc23)c1 do in these assays?
Tb hexokinase: -8; PfG6PD inh: 69*; HKDC1 inh: 11; PfGluPho conf: 8

What do the screens show for `O=[N+]([O-])c1cccc(NC(=S)NCc2ccncc2)c1`?
G6PDH counter: 5; Tb hexokinase: 3; PfG6PD inh: 79*; Diaphorase inh: 17; HKDC1 inh: 2; PfGluPho conf: 5

How did COc1ccc(-c2ncncc2-c2csc(C)n2)c(O)c1OC do in these assays?
G6PDH counter: 0; Tb hexokinase: -13; PfG6PD inh: -22; Diaphorase inh: 1; HKDC1 inh: -6

What do the screens show for `CC1(C)Cc2nc3oc4c(NCc5ccccc5)ncnc4c3cc2CO1`?
G6PDH counter: 8; Tb hexokinase: -4; PfG6PD inh: 0; Diaphorase inh: 9; HKDC1 inh: 8
